Results from ChEMBL document CHEMBL4680121, “Development of (4-methoxyphenyl)-1H-tetrazol-5-amine regioisomers as a new class of selective antitubercular agents” (Eur J Med Chem, 2020).
Values after ≈ are worked out from the molar mass of the structure shown.

Key:
[1] = tested on: Mycobacterium intracellulare; assay: Antimycobacterial activity against Mycobacterium intracellulare assessed as inhibition of microbial growth incubated for 1 week by MABA method; format: functional; conditions: 168 h, time 1 weeks
Method in brief: (§1)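 Microplate Alamar Blue assay using two-fold serial microdilution in Middlebrook 7H9 broth with 10% OADC, compounds 0.125–512 µg/ml from DMSO stocks. Inoculum came from fresh LJ culture, was adjusted to McFarland 1 and diluted 1:20. Plates were incubated 1 week at 37 °C, Alamar blue was added and plates were re-incubated 24 h. MIC was the lowest concentration preventing the blue-to-pink change. Each plate carried growth and sterile controls.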

[2] = tested on: Mycobacterium tuberculosis; assay: Antitubercular activity against Mycobacterium tuberculosis H37Rv ATCC 25618 assessed as inhibition of microbial growth incubated for 1 week by MABA method; format: functional; conditions: H37Rv ATCC 25618, 168 h, time 1 weeks
Method in brief: (§2)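 Microplate Alamar Blue assay in Middlebrook 7H9 broth with 10% OADC. Inoculum from fresh LJ culture was adjusted to McFarland 1 and diluted 1:20. DMSO stocks were two-fold serially diluted to final 0.125–512 µg/ml, with growth and sterile controls. Plates ran 1 week at 37 °C, then Alamar blue was added for 24 h. MIC is the lowest concentration preventing the blue-to-pink change.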

[3] = tested on: Mycobacterium tuberculosis; assay: Antitubercular activity against Mycobacterium tuberculosis Spec.192 assessed as inhibition of microbial growth incubated for 1 week by MABA method; format: functional; conditions: Mycobacterium tuberculosis, 192, 168 h; time 1 weeks; method in brief: as §2
Escherichia coli = assay: Antibacterial activity against Escherichia coli ATCC 25922 assessed as bacterial growth inhibition measured after 18 hrs by two-fold serial microdilution method; format: functional
Method in brief: (§3)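 Two-fold serial broth microdilution in MH II medium following modified CLSI procedures. Compounds were dissolved in DMSO and diluted in medium to at most 1% solvent, tested from 0.03125 to 512 μg/ml. Final inoculum 10^6 CFU/ml. MIC was taken as the lowest concentration with no visible growth after 18 h at 35 °C.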

Mycobacterium avium = assay: Antimycobacterial activity against Mycobacterium avium assessed as inhibition of microbial growth incubated for 1 week by MABA method; format: functional; conditions: 168 h, time 1 weeks; method in brief: as §2
[4] = tested on: Mycobacterium scrofulaceum; assay: Antibacterial activity against Mycobacterium scrofulaceum assessed as inhibition of microbial growth incubated for 1 week by MABA method; format: functional; conditions: 168 h, time 1 weeks; method in brief: as §1
Mycobacterium xenopi = assay: Antibacterial activity against Mycobacterium xenopi assessed as inhibition of microbial growth incubated for 1 week by MABA method; format: functional; conditions: 168 h, time 1 weeks; method in brief: as §1
[5] = tested on: Mycobacterium tuberculosis; assay: Antitubercular activity against Mycobacterium tuberculosis H37Rv ATCC 25618 assessed as fractional inhibitory concentration index incubated for 14 days in presence of 1/2 x MIC isoniazid by MABA method; format: functional; conditions: time 14 day
Method in brief: (§4)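 Interaction analysis in Middlebrook 7H9 with 10% OADC. Combination MICs came from mixing the derivative (1 to 1/32 MIC) with the reference drug at 1/2 MIC, and the reverse, after 14 days at 37 °C with McFarland 1 inoculum. FICI was calculated from the combination MIC values and the MICs alone.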

[6] = tested on: Mycobacterium tuberculosis; assay: Antitubercular activity against Mycobacterium tuberculosis H37Rv ATCC 25618 assessed as fractional inhibitory concentration index incubated for 14 days in presence of 1/2 x MIC streptomycin by MABA method; format: functional; conditions: time 14 day; method in brief: as §4
[7] = tested on: Mycobacterium tuberculosis; assay: Antitubercular activity against Mycobacterium tuberculosis Spec.192 assessed as fractional inhibitory concentration index in presence of 1/2 x MIC rifampicin incubated for 14 days by MABA method; format: functional; conditions: time 14 day; method in brief: as §4
[8] = tested on: Mycobacterium tuberculosis; assay: Antitubercular activity against Mycobacterium tuberculosis Spec.192 assessed as fractional inhibitory concentration index in presence of 1/2 x MIC isoniazid incubated for 14 days by MABA method; format: functional; conditions: time 14 day; method in brief: as §4
[9] = tested on: Staphylococcus epidermidis; assay: Antibacterial activity against Staphylococcus epidermidis ATCC 12228 assessed as bacterial growth inhibition measured after 18 hrs by two-fold serial microdilution method; format: functional; method in brief: as §3
Staphylococcus aureus = assay: Antibacterial activity against Staphylococcus aureus ATCC 6538 assessed as bacterial growth inhibition measured after 18 hrs by two-fold serial microdilution method; format: functional; method in brief: as §3
Pseudomonas aeruginosa = assay: Antibacterial activity against Pseudomonas aeruginosa PAO1 assessed as bacterial growth inhibition measured after 18 hrs by two-fold serial microdilution method; format: functional; method in brief: as §3
V79 = assay: Cytotoxicity against Chinese Hamster V79 cells assessed as reduction in cell viability measured after 72 hrs by MTT assay; format: cell-based; conditions: Cricetulus griseus, V79, 72 h
Method in brief: (§5)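 MTT viability assay on cells grown in DMEM with 10% heat-inactivated FBS, penicillin/streptomycin and 20 mM HEPES at 37 °C/5% CO2. Cells were seeded at 1×10^4 per well and allowed to adhere for 24 h, then the medium was refreshed. Compounds were added at 20–140 μM for 72 h at 37 °C, followed by MTT (0.5 mg/mL in serum-free medium) for 4 h. Untreated cells served as control. IC50 is the concentration giving 50% growth inhibition versus control.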

[10] = Cytotoxicity against human HTB-140 cells assessed as LDH release at 100 uM incubated for 72 hrs by LDH assay; format: cell-based; conditions: htb-140, 72 h
Method in brief: (§6)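 LDH release measured with a kit after 72 h exposure to 100 μM compound. Cells were seeded at 1×10^4 per well in DMEM or EMEM with 2% FBS. Absorbance was read at 490 nm. Release (%) = (A sample − A low control)/(A high control − A low control) × 100, with the Triton X-100 (1%) control taken as 100% release. Values are mean ± SD of three independent experiments run in triplicate.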

A549 = assay: Cytotoxicity against human A549 cells assessed as LDH release at 100 uM incubated for 72 hrs by LDH assay; format: cell-based; conditions: a549, 72 h; method in brief: as §6
[11] = tested on: Mycobacterium tuberculosis; assay: Antitubercular activity against Mycobacterium tuberculosis H37Rv ATCC 25618 assessed as ethambutol MIC incubated for 14 days in presence of ethambutol by MABA method; format: functional; conditions: H37Rv ATCC 25618, 336 h, time 14 day
Method in brief: (§7)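 In Middlebrook 7H9 with 10% OADC, the reference drug (INH, RMP, SM or EMB) at 1 to 1/32 of its MIC alone was mixed with the test derivative fixed at 1/2 its MIC. 4 ml samples were inoculated with McFarland 1 suspension and incubated 14 days at 37 °C. MIC is the lowest drug concentration in combination that inhibited growth.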

[12] = tested on: Mycobacterium tuberculosis; assay: Antitubercular activity against Mycobacterium tuberculosis Spec.192 assessed as reduction in bacterial growth incubated for 14 days in presence of 1/2 x MIC ethambutol by MABA method; format: functional; conditions: Mycobacterium tuberculosis, 192, 336 h; time 14 day
Method in brief: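 Checkerboard-type combination in Middlebrook 7H9 with 10% OADC. The test derivative at 1 to 1/32 of its MIC alone was mixed with the reference drug fixed at 1/2 its MIC. 4 ml samples were inoculated with McFarland 1 suspension and incubated 14 days at 37 °C. MIC is the lowest derivative concentration in combination that inhibited growth in liquid medium.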

[13] = tested on: Mycobacterium tuberculosis; assay: Antitubercular activity against Mycobacterium tuberculosis Spec.192 assessed as rifampicin MIC incubated for 14 days in presence of rifampicin by MABA method; format: functional; conditions: Mycobacterium tuberculosis, 192, 336 h; time 14 day; method in brief: as §7
[14] = tested on: Mycobacterium tuberculosis; assay: Antitubercular activity against Mycobacterium tuberculosis Spec.192 assessed as isoniazid MIC incubated for 14 days in presence of isoniazid by MABA method; format: functional; conditions: Mycobacterium tuberculosis, 192, 336 h; time 14 day; method in brief: as §7
HaCaT = assay: Cytotoxicity against human HaCaT cells assessed as reduction in cell viability at 100 uM measured after 72 hrs by MTT assay; format: cell-based; method in brief: as §5

Row | SMILES | MIC [1] | MIC [2] | MIC [3] | MIC (Escherichia coli) | MIC (Mycobacterium avium) | MIC [4] | MIC (Mycobacterium xenopi) | fractional inhibitory concentration index (FICI) [5] | fractional inhibitory concentration index (FICI) [6] | fractional inhibitory concentration index (FICI) [7] | fractional inhibitory concentration index (FICI) [8] | MIC [9] | MIC (Staphylococcus aureus) | MIC (Pseudomonas aeruginosa) | IC50 (V79) | Activity [10] | Activity (A549) | MIC [11] | MIC [12] | MIC [13] | other results
1 | COc1ccc(-n2nnnc2Nc2cccc(Br)c2)cc1 | 128 µg/mL | 2 µg/mL | 2 µg/mL | > 256 µg/mL | 256 µg/mL | 512 µg/mL | > 512 µg/mL | 4.125 | 0.5 | 0.5 | 4.125 | > 256 µg/mL | > 256 µg/mL | > 256 µg/mL | 241 µM | < 17% | Non-Toxic | 1 µg/mL | 0.5 µg/mL | 0.25 µg/mL | MIC [14]: 0.5 µg/mL; Activity (HaCaT): Non-Toxic
2 | COc1ccc(-n2nnnc2Nc2ccc(Br)cc2)cc1 | 128 µg/mL | 2 µg/mL | 2 µg/mL | > 256 µg/mL | 512 µg/mL | 512 µg/mL | 256 µg/mL | 4.125 | 0.375 | 0.5 | 4.125 | 256 µg/mL (≈ 739 µM) | > 256 µg/mL | > 256 µg/mL | 212 µM | Non-Toxic | Non-Toxic | 1 µg/mL | 0.25 µg/mL | 0.25 µg/mL | MIC [14]: 0.5 µg/mL; Activity (HaCaT): Non-Toxic
